# Results as given in ChEMBL document CHEMBL3351861, “New synthetic sulfone derivatives inhibit growth, adhesion and the leucine arylamidase APE2 gene expression of Candida albicans in vitro” (2015).
# What was measured:
# Candida albicans [1] = test: Antifungal activity against Candida albicans CAI4 expressing delta-cph1 (CPH1) gene assessed as growth inhibition at 0.25 ug/ml by CLSI M27-A3 method; format: functional; conditions: read-out: GI
# Procedure, shortened: (§1)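 CLSI M27-A3 broth microdilution in RPMI, read after 48 h. Strains pre-grown 18 h in YEPD at 30°C. Final inoculum 0.5×10^2–2.5×10^3 cells/ml. Two-fold dilutions in RPMI came from a 1600 µg/ml stock in water with 9% DMSO; final DMSO was 0.09%. OD405 read, % inhibition = 100 − (CTW−SCW)/(GCW−SCW). Triplicate on three occasions, mean±SD.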
# Candida albicans [2] = test: Antifungal activity against Candida albicans CAI4 expressing delta-efg1 gene assessed as growth inhibition at 0.5 ug/ml by CLSI M27-A3 method; format: functional; conditions: read-out: GI; procedure, shortened: as §1
# Candida albicans [3] = test: Inhibition of cell adhesion of compound pre-treated Candida albicans CAI4 expressing delta-efg1/delta-cph1 gene to human Caco2 cells assessed as cell adhesion level at 8 ug/ml pre-incubated for 18 hrs by colony counting method (reference value: 1.22 +/- 0.78%); format: functional, Caco-2; design: scale not given: the % may be the effect or the level left
# Candida albicans [4] = test: Antifungal activity against Candida albicans CAI4 expressing delta-cph1/delta-efg1 gene assessed as growth inhibition at 1 ug/ml by CLSI M27-A3 method; format: functional; conditions: read-out: GI; procedure, shortened: as §1
# Candida albicans [5] = test: Antifungal activity against Candida albicans CAI4 expressing delta-efg1 gene assessed as growth inhibition at by CLSI M27-A3 method; format: functional
# Procedure, shortened: (§2)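 CLSI M27-A3 broth microdilution in RPMI. Final inoculum 0.5×10^2 to 2.5×10^3 cells/ml. Seven two-fold concentrations from 0.25 to 16 µg/ml, with DMSO held at 0.09% (v/v) in all wells. Compound-free growth controls and sterility controls are run for each strain. […] Triplicate on three occasions.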
# Candida albicans [6] = test: Inhibition of cell adhesion of compound pre-treated Candida albicans CAI4 expressing delta-cph1 (CPH1) gene to human Caco2 cells assessed as cell adhesion level at 8 ug/ml pre-incubated for 18 hrs by colony counting method (reference value: 5.37 +/- 12.4%); format: functional, Caco-2; design: scale not given: the % may be the effect or the level left
# Candida albicans [7] = test: Antifungal activity against Candida albicans CAI4 expressing delta-cph1 (CPH1) gene assessed as growth inhibition at 8 ug/ml by CLSI M27-A3 method; format: functional; conditions: read-out: GI; procedure, shortened: as §1
# Candida albicans [8] = test: Antifungal activity against Candida albicans 90028 assessed as growth inhibition at 0.5 ug/ml by CLSI M27-A3 method; format: functional; conditions: read-out: GI; procedure, shortened: as §1
# Candida albicans [9] = test: Inhibition of cell adhesion of compound pre-treated Candida albicans 90028 to human Caco2 cells assessed as cell adhesion level at 8 ug/ml pre-incubated for 18 hrs by colony counting method (reference value: 1.58 +/- 0.67%); format: functional, Caco-2; design: scale not given: the % may be the effect or the level left
# Candida albicans [10] = test: Antifungal activity against Candida albicans CAI4 expressing delta-efg1 (EFG1) gene assessed as growth inhibition at 8 ug/ml by CLSI M27-A3 method; format: functional; conditions: read-out: GI; procedure, shortened: as §1
# Candida albicans [11] = test: Antifungal activity against Candida albicans CAI4 expressing delta-cph1 (CPH1) gene assessed as growth inhibition at 0.5 ug/ml by CLSI M27-A3 method; format: functional; conditions: read-out: GI; procedure, shortened: as §1
# Candida albicans [12] = test: Antifungal activity against Candida albicans 90028 assessed as growth inhibition at 8 ug/ml by CLSI M27-A3 method; format: functional; conditions: read-out: GI; procedure, shortened: as §1
# Candida albicans [13] = test: Antifungal activity against Candida albicans CAI4 expressing delta-cph1/delta-efg1 (EFG1) gene assessed as growth inhibition at 16 ug/ml by CLSI M27-A3 method; format: functional; conditions: read-out: GI; procedure, shortened: as §1
# Candida albicans [14] = test: Antifungal activity against Candida albicans CAI4 expressing delta-efg1 (EFG1) gene assessed as growth inhibition at 4 ug/ml by CLSI M27-A3 method; format: functional; conditions: read-out: GI; procedure, shortened: as §1
# Candida albicans [15] = test: Antifungal activity against Candida albicans CAI4 expressing delta-efg1 (EFG1) gene assessed as growth inhibition at 0.5 ug/ml by CLSI M27-A3 method; format: functional; conditions: read-out: GI; procedure, shortened: as §1
# Candida albicans [16] = test: Antifungal activity against Candida albicans CAI4 expressing delta-cph1 gene assessed as growth inhibition at 1 ug/ml by CLSI M27-A3 method; format: functional; conditions: read-out: GI; procedure, shortened: as §1
# Candida albicans [17] = test: Antifungal activity against Candida albicans CAI4 expressing delta-cph1 (CPH1) gene assessed as growth inhibition at 4 ug/ml by CLSI M27-A3 method; format: functional; conditions: read-out: GI; procedure, shortened: as §1
# Candida albicans [18] = test: Antifungal activity against Candida albicans CAI4 expressing delta-cph1/delta-efg1 gene assessed as growth inhibition at 4 ug/ml by CLSI M27-A3 method; format: functional; conditions: read-out: GI; procedure, shortened: as §1
# Candida albicans [19] = test: Inhibition of cell adhesion of compound pre-treated Candida albicans CAI4 expressing delta-efg1/delta-cph1 gene to human Caco2 cells assessed as cell adhesion level at 2 ug/ml pre-incubated for 18 hrs by colony counting method (reference value: 1.22 +/- 0.78%); format: functional, Caco-2; design: scale not given: the % may be the effect or the level left
# Candida albicans [20] = test: Antifungal activity against Candida albicans 90028 assessed as growth inhibition at 1 ug/ml by CLSI M27-A3 method; format: functional; conditions: read-out: GI; procedure, shortened: as §1
# Candida albicans [21] = test: Antifungal activity against Candida albicans CAI4 expressing delta-cph1/delta-efg1 gene assessed as growth inhibition at 16 ug/ml by CLSI M27-A3 method; format: functional; conditions: read-out: GI; procedure, shortened: as §1
# Candida albicans [22] = test: Antifungal activity against Candida albicans CAI4 expressing delta-efg1 (EFG1) gene assessed as growth inhibition at 0.25 ug/ml by CLSI M27-A3 method; format: functional; conditions: read-out: GI; procedure, shortened: as §1
# Candida albicans [23] = test: Antifungal activity against Candida albicans CAI4 expressing delta-cph1 gene assessed as growth inhibition at 4 ug/ml by CLSI M27-A3 method; format: functional; conditions: read-out: GI; procedure, shortened: as §1
# Candida albicans [24] = test: Antifungal activity against Candida albicans CAI4 expressing delta-efg1 gene assessed as growth inhibition at 2 ug/ml by CLSI M27-A3 method; format: functional; conditions: read-out: GI; procedure, shortened: as §2
# Candida albicans [25] = test: Antifungal activity against Candida albicans CAI4 expressing delta-cph1/delta-efg1 gene assessed as growth inhibition at 0.5 ug/ml by CLSI M27-A3 method; format: functional; conditions: read-out: GI; procedure, shortened: as §1
# Candida albicans [26] = test: Antifungal activity against Candida albicans CAI4 expressing delta-cph1 gene assessed as growth inhibition at 0.25 ug/ml by CLSI M27-A3 method; format: functional; conditions: read-out: GI; procedure, shortened: as §1
# Candida albicans [27] = test: Antifungal activity against Candida albicans CAI4 expressing delta-efg1 gene assessed as growth inhibition at 4 ug/ml by CLSI M27-A3 method; format: functional; conditions: read-out: GI; procedure, shortened: as §2
# Candida albicans [28] = test: Inhibition of cell adhesion of compound pre-treated Candida albicans CAI4 expressing delta-efg1 gene to human Caco2 cells assessed as cell adhesion level at 16 ug/ml pre-incubated for 18 hrs by colony counting method (reference value: 2.1 +/- 3.52%); format: functional, Caco-2; design: scale not given: the % may be the effect or the level left
# Candida albicans [29] = test: Inhibition of cell adhesion of compound pre-treated Candida albicans SC5314 to human Caco2 cells assessed as cell adhesion level at 16 ug/ml pre-incubated for 18 hrs by colony counting method (reference value: 1.1 +/- 1.1%); format: functional, Caco-2; design: scale not given: the % may be the effect or the level left
# Candida albicans [30] = test: Antifungal activity against Candida albicans CAI4 expressing delta-cph1/delta-efg1 (EFG1) gene assessed as growth inhibition at 8 ug/ml by CLSI M27-A3 method; format: functional; conditions: read-out: GI; procedure, shortened: as §1
# Candida albicans [31] = test: Antifungal activity against Candida albicans CAI4 expressing delta-efg1 (EFG1) gene assessed as growth inhibition at by CLSI M27-A3 method; format: functional
# Candida albicans [32] = test: Antifungal activity against Candida albicans CAI4 expressing delta-efg1 gene assessed as growth inhibition at 8 ug/ml by CLSI M27-A3 method; format: functional; conditions: read-out: GI; procedure, shortened: as §2
smiles,measurement,setting,value
O=[N+]([O-])c1cc(S(=O)(=O)C(Cl)(Cl)Br)ccc1Cl,inhibition of growth at 0.25 µg/mL,Candida albicans [1],96.7%
same,inhibition of growth at 0.5 µg/mL,Candida albicans [2],98.7%
same,Activity,Candida albicans [3],0.38%
same,inhibition of growth at 1 µg/mL,Candida albicans [4],98.8%
same,MIC90,Candida albicans [5],16 µg/mL
same,Activity,Candida albicans [6],2.78%
same,inhibition of growth at 8 µg/mL,Candida albicans [7],99.8%
same,inhibition of growth at 0.5 µg/mL,Candida albicans [8],98.7%
same,Activity,Candida albicans [9],2.2%
same,inhibition of growth at 8 µg/mL,Candida albicans [10],99.4%
same,inhibition of growth at 0.5 µg/mL,Candida albicans [11],97.1%
same,inhibition of growth at 8 µg/mL,Candida albicans [12],99.5%
same,inhibition of growth at 16 µg/mL,Candida albicans [13],99.8%
same,inhibition of growth at 4 µg/mL,Candida albicans [14],99.3%
same,inhibition of growth at 0.5 µg/mL,Candida albicans [15],99%
same,inhibition of growth at 1 µg/mL,Candida albicans [16],97.8%
same,inhibition of growth at 4 µg/mL,Candida albicans [17],99.7%
same,inhibition of growth at 4 µg/mL,Candida albicans [18],99%
same,Activity,Candida albicans [19],0.78%
same,inhibition of growth at 1 µg/mL,Candida albicans [20],98.8%
same,inhibition of growth at 16 µg/mL,Candida albicans [21],99.5%
same,inhibition of growth at 0.25 µg/mL,Candida albicans [22],99%
same,inhibition of growth at 4 µg/mL,Candida albicans [23],98.7%
same,inhibition of growth at 2 µg/mL,Candida albicans [24],98.9%
same,inhibition of growth at 0.5 µg/mL,Candida albicans [25],98.6%
same,inhibition of growth at 0.25 µg/mL,Candida albicans [26],97.4%
same,inhibition of growth at 4 µg/mL,Candida albicans [27],99%
same,Activity,Candida albicans [28],0.99%
same,Activity,Candida albicans [29],0.71%
same,inhibition of growth at 8 µg/mL,Candida albicans [30],99.8%
same,MIC90,Candida albicans [31],16 µg/mL
same,inhibition of growth at 8 µg/mL,Candida albicans [32],99.5%
